Test results published in ChEMBL document CHEMBL1126868, “Inhibitors of blood platelet cAMP phosphodiesterase. 4. Structural variation of the side-chain terminus of water-soluble 1,3-dihydro-2H-imidazo[4,5-b]quinolin-2-one derivatives” (J Med Chem, 1993).
Values joined by “and” are separate entries in the source; they are usually repeats but may differ in a detail not shown here. Equal values may be shown once.

How the values were obtained:
[1] = % metabolized in monkey S-9 after 2 hours (1 ug/ml); assay type: ADME; conditions: simiiformes, monkey S-9 fraction; read-out: Activity
Outline: (§1)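 Monkey liver homogenised at 0 °C in 3 volumes isotonic KCl (0.05 M phosphate, pH 7.4), spun 9000g 30 min to give S-9. Triplicate incubations at 37 °C for 2 h with cofactor mix (glucose-6-phosphate, NADP, nicotinamide, MgCl2), final drug 1 or 10 μg/mL. Parent measured by fluorescence HPLC after MeOH protein precipitation; % metabolized = 100% minus % remaining at 2 h versus t=0.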

[2] = % metabolized in monkey S-9 after 2 hours (10 ug/ml); assay type: ADME; conditions: simiiformes, monkey S-9 fraction; read-out: Activity; outline: as §1
[3] = Aqueous solubility; assay type: physicochemical; conditions: read-out: S
Outline: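 A 10-mg sample was placed in 0.5 mL water and diluted stepwise up to 10 mL, or until it dissolved. Solubility is reported in mg/mL.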

Homo sapiens [4] = species: Homo sapiens; test: Inhibition of human platelet aggregation induced by ADP after 3 min incubation with platelet rich plasma; assay type: functional; conditions: 0.05 h
Outline: (§2)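 Human platelet-rich plasma was preincubated with drug for 3 min (standard) or 15 min, then aggregation was induced with 5.86 μM ADP. Aggregation at a range of drug concentrations was compared with vehicle-treated controls, and IC50 was taken from dose-response curves. Values are single, duplicate or triplicate (with SD) determinations.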

Homo sapiens [5] = species: Homo sapiens; test: Inhibition of human platelet aggregation induced by ADP after 15 min incubation with platelet rich plasma; assay type: functional; conditions: 0.25 h; outline: as §2
Phosphodiesterase 3 [6] = target: T1, Phosphodiesterase 3 (Homo sapiens, UniProt Q14432+Q13370); test: Inhibition of human platelet aggregation cAMP PDE in vitro; assay type: functional
Outline: (§3)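 Human platelet cAMP PDE assay run as in an earlier protocol, except that the [3H]adenosine product was resolved on DEAE Sephadex. Values are means of duplicate (deviation under 50% of mean) or triplicate determinations.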

[7] = half-life (t1/2 min); assay type: ADME; conditions: for T1/2: 2 h
Outline: (§4)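 Same monkey liver S-9 incubation (37 °C, final drug 1 or 10 μg/mL, triplicate). Aliquots taken at 0, 15, 30, 60, 90 and 120 min, quenched with MeOH and analysed for parent by fluorescence HPLC peak height. Half-life = ln 2 divided by the slope of a least-squares linear regression of peak height against time.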

[8] = % metabolized in monkey S-9 after 2 hours (10 ug/mL); assay type: ADME; conditions: simiiformes, monkey S-9 fraction; read-out: Activity; outline: as §1
[9] = t1/2 (min); assay type: ADME; outline: as §4
Phosphodiesterase 3 [10] = target: T1, Phosphodiesterase 3; test: Inhibition of human blood platelet c-AMP phosphodiesterase; assay type: functional; outline: as §3

Row | metabolised at 2 h, 1 ug/ml [1] | metabolised at 2 h, 10 ug/ml [2] | solubility [3] | IC50 (Homo sapiens [4]) | IC50 (Homo sapiens [5]) | IC50 (Phosphodiesterase 3 [6]) | half-life [7] | T1/2 [7] | metabolised at 2 h, 10 ug/mL [8] | half-life [9] | IC50 (Phosphodiesterase 3 [10]) | SMILES
1 | 25.2% | 9.6% | > 10 mg/mL | 0.025 µM | 0.0064 µM | 0.00063 µM |  |  |  |  |  | Cl.O=S(=O)(CCCOc1ccc2[nH]c3nc(O)nc-3cc2c1)C1CCN(Cc2ccccc2)CC1
2 | 22.9% |  | > 10 mg/mL | 0.016 µM | 0.003 µM | 0.00081 µM | 5.13 h |  |  |  |  | Cl.Oc1nc2cc3cc(OCCCc4nnnn4C4CCN(CC5CCCCC5)CC4)ccc3[nH]c-2n1
3 | 17% | 22.4% | < 10 mg/mL | 0.039 µM | 0.009 µM | 0.00113 µM | 6.08 h | 7.05 h |  |  |  | CCC(CC)CN1CCC(S(=O)(=O)CCCOc2ccc3[nH]c4nc(O)nc-4cc3c2)CC1.Cl
4 | 7.2% |  | > 10 mg/mL | 0.039 µM | 0.004 µM | 0.00084 µM | 15.8 h |  |  |  |  | Cl.Oc1nc2cc3cc(OCCCc4nnnn4C4CCN(Cc5ccccc5)CC4)ccc3[nH]c-2n1
5 | 31.3% |  | > 10 mg/mL | 0.012 µM | 0.003 µM | 0.00081 µM | 3.37 h |  |  |  |  | CCC(CC)CN1CCC(n2nnnc2CCCOc2ccc3[nH]c4nc(O)nc-4cc3c2)CC1.Cl
6 | 29.4% | 18% | > 20 mg/mL | 0.28 µM | 0.035 µM | 0.00496 µM | 6.75 h | 4.02 h |  |  |  | Cl.O=S(=O)(CCCOc1ccc2[nH]c3nc(O)nc-3cc2c1)N1CCN(Cc2ccc(F)cc2)CC1
7 | 40.6% | 21.7% |  |  |  |  |  | 5.55 h and 2.4 h |  |  |  | O=C(CCCOc1ccc2[nH]c3nc(O)nc-3cc2c1)N1CCN(CC2CCCCC2)CC1
8 | 58.5% | 23.6% | > 20 mg/mL | 0.072 µM | 0.018 µM | 0.00113 µM |  |  |  |  |  | Cl.O=C(NCCCOc1ccc2[nH]c3nc(O)nc-3cc2c1)N1CCN(CC2CCCCC2)CC1
9 | 67.7% | 21.2% | > 20 mg/mL | 0.13 µM | 0.06 µM | 0.00542 µM |  |  |  |  |  | Cl.O=S(=O)(CCCOc1ccc2[nH]c3nc(O)nc-3cc2c1)N1CCN(Cc2ccccc2)CC1
10 | 4.9% |  | > 10 mg/mL | 0.032 µM | 0.008 µM | 0.00103 µM | 24.6 h |  |  |  |  | Cl.Oc1nc2cc3cc(OCCCc4nnnn4C4CCN(Cc5ccc(F)cc5)CC4)ccc3[nH]c-2n1
11 |  |  | > 10 mg/mL | 0.02 µM | 0.0084 µM |  |  |  | 53% | 2 h | 0.001 µM | Cl.O=S(=O)(CCCOc1ccc2[nH]c3nc(O)nc-3cc2c1)C1CCN(Cc2ccc(F)cc2)CC1
